From ChEMBL document CHEMBL1157968, “Chemical and cytotoxic constituents from the leaves of Cinnamomum kotoense” (2006)

What was measured:
Format in all cases: functional
HeLa [1] = test: Induction of apoptosis in human HeLa cells pretreated with 5 uM cyclosporin A for 1 hr at 100 uM after 24 hrs by TUNEL assay
Procedure, shortened: (§1)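 HeLa in DMEM/10% FCS, untreated or pretreated 1 h with listed inhibitor, then 100 µM agent (0.1% DMSO final) for 24 h. Pooled cells fixed in 1% paraformaldehyde (30 min, 4 °C), 70% EtOH (30 min, −20 °C); strand breaks labelled with TdT/fluorescein-BrdUTP (1 h, 37 °C), PI/RNase counterstain; flow cytometry, % apoptotic cells; ≥3 experiments.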

HeLa [2] = test: Cell cycle arrest in human HeLa cells assessed as G1 phase accumulation at 25 uM after 24 hrs by FACS
Procedure, shortened: (§2)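 HeLa cells seeded 5 × 10^5 per dish 48 h ahead in DMEM with 10% FCS, then exposed to compound for 24 h (DMSO 0.1% final). Adherent and floating cells pooled, fixed in PBS-MeOH (1:2) at 4 °C for at least 18 h, and stained with PI (50 µg/mL) plus RNase A for 30 min at room temperature. Flow cytometry at 488 nm excitation, doublets gated out; phase percentages taken from DNA histograms.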

HeLa [3] = test: Induction of apoptosis in human HeLa cells assessed as increase in intracellular hydrogen peroxide level at 100 uM after 1 hr by FACS relative to untreated control
Procedure, shortened: (§3)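 HeLa cells at 80% confluence were refed and exposed to 100 µM for 1, 3 or 24 h. They were loaded with 10 µM DCFH-DA for 30 min in the dark, trypsinized and resuspended in PBS. DCF fluorescence was measured by flow cytometry and expressed as fold versus untreated cells. At least three experiments.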

HeLa [4] = test: Cell cycle arrest in human HeLa cells assessed as G2/M phase accumulation at 25 after 24 hrs by FACS; procedure, shortened: as §2
HeLa [5] = test: Cell cycle arrest in human HeLa cells pretreated with 100 uM Boc-Asp(OMe)-fmk for 1 hr assessed as subG1 phase accumulation at 100 uM after 24 hrs by FACS
Procedure, shortened: (§4)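 HeLa cells pretreated for 1 h with the listed agent (10 mM GSH ethyl ester, 10 µM dexamethasone, 10 µM pifithrin, 100 µM Boc-Asp(OMe)-fmk or 5 µM cyclosporin A), then given 100 µM compound for 24 h. Cells fixed in PBS-MeOH, stained with PI/RNase and analysed by flow cytometry for DNA content. At least three experiments, one representative shown.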

HeLa [6] = test: Cell cycle arrest in human HeLa cells assessed as G1 phase accumulation at 100 uM after 24 hrs by FACS; procedure, shortened: as §2
HeLa [7] = test: Induction of apoptosis in human HeLa cells assessed as increase in intracellular peroxide level at 100 uM after 1 hr by FACS relative to untreated control; procedure, shortened: as §3
HeLa [8] = test: Induction of apoptosis in human HeLa cells pretreated with 10 mM glutathione ethyl ester for 1 hr at 100 uM after 24 hrs by TUNEL assay; procedure, shortened: as §1
HeLa [9] = test: Induction of apoptosis in human HeLa cells assessed as increase caspase 3/7 activities at 100 uM after 12 hrs by FACS relative to control
Procedure, shortened: (§5)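 After 3–24 h exposure at 100 µM, HeLa cells were trypsinized. 1 × 10^6 cells in DMEM were mixed 1:1 with Z-DEVD-R110 substrate reagent and incubated 1 h at 37 °C, then washed. Released R110 read per cell by flow cytometry (ex 488/em 520 nm) and expressed as fold over untreated cells. At least three runs.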

HeLa [10] = test: Cell cycle arrest in human HeLa cells pretreated with 10 uM Dexamethasone for 1 hr assessed as G1 phase accumulation at 100 uM after 24 hrs by FACS; procedure, shortened: as §4
HeLa [11] = test: Induction of apoptosis in human HeLa cells assessed as increase caspase 3/7 activities at 100 uM after 9 hrs by FACS relative to control; procedure, shortened: as §5
HeLa [12] = test: Induction of apoptosis in human HeLa cells assessed as increase caspase 3/7 activities at 100 uM after 6 hrs by FACS relative to control; procedure, shortened: as §5
HeLa [13] = test: Induction of apoptosis in human HeLa cells assessed as increase p53 expression at 100 uM after 3 hrs by FACS
Procedure, shortened: (§6)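 HeLa seeded at 5 × 10^5 cells/dish 48 h before, in DMEM with 10% FCS; medium renewed at 60% confluence, then 100 µM agent (0.1% DMSO final) for 0–24 h. Pooled floating and adherent cells fixed in 1% paraformaldehyde (15 min, 4 °C), permeabilized in 70% EtOH (30 min, 4 °C), then FITC-conjugated mouse anti-p53 mAb (1 h, 37 °C), PI/RNase counterstain; flow cytometry, % p53-positive cells; ≥3 experiments.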

HeLa [14] = test: Cell cycle arrest in human HeLa cells assessed as G2/M phase accumulation at 100 uM after 24 hrs by FACS; procedure, shortened: as §2
HeLa [15] = test: Induction of apoptosis in human HeLa cells assessed as increase in intracellular nitric oxide level at 100 uM after 1 hr by FACS relative to untreated control
Procedure, shortened: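 HeLa cells at 80% confluence were exposed to 100 µM for 1, 3 or 24 h and then stained with 1 µM DAF-2 for 10 min in the dark. After trypsinization, DAF-2 fluorescence was measured by flow cytometry and taken as fold versus untreated cells. At least three experiments.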

HeLa [16] = test: Cell cycle arrest in human HeLa cells assessed as S phase accumulation at 25 uM after 24 hrs by FACS; procedure, shortened: as §2
HeLa [17] = test: Cell cycle arrest in human HeLa cells assessed as G2/M phase accumulation at 50 uM after 24 hrs by FACS; procedure, shortened: as §2
HeLa [18] = test: Cell cycle arrest in human HeLa cells assessed as subG1 phase accumulation at 100 uM after 24 hrs by FACS; procedure, shortened: as §2
HeLa [19] = test: Induction of apoptosis in human HeLa cells assessed as number of cells with decreased mitochondrial membrane potential at 100 uM after 6 hrs by measuring rhodamine 123 fluorescence intensity; set-up: scale not given: the % may be the effect or the level left
Procedure, shortened: (§7)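 Cells in DMEM/10% FCS, medium renewed at 80% confluence, then 100 µM agent (0.1% DMSO final) for 1–24 h. Stained with 5 µM rhodamine 123 for 30 min in the dark, washed, trypsinized and resuspended in PBS; flow cytometry, percentage of cells with weak rhodamine 123 staining (reduced ΔΨm); at least three experiments, representative shown.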

HeLa [20] = test: Induction of apoptosis in human HeLa cells assessed as number of cells with decreased mitochondrial membrane potential at 100 uM after 12 hrs by measuring rhodamine 123 fluorescence intensity; set-up: scale not given: the % may be the effect or the level left; procedure, shortened: as §7
HeLa [21] = test: Induction of apoptosis in human HeLa cells assessed as increase in intracellular peroxide level at 100 uM after 3 hrs by FACS relative to untreated control; procedure, shortened: as §3
HeLa [22] = test: Induction of apoptosis in human HeLa cells assessed as number of cells with decreased mitochondrial membrane potential at 100 uM after 1 hr by measuring rhodamine 123 fluorescence intensity; set-up: scale not given: the % may be the effect or the level left; procedure, shortened: as §7
HeLa [23] = test: Induction of apoptosis in human HeLa cells assessed as increase p53 expression at 100 uM after 24 hrs by FACS; procedure, shortened: as §6
HeLa [24] = test: Cell cycle arrest in human HeLa cells assessed as S phase accumulation at 25 50 after 24 hrs by FACS; procedure, shortened: as §2
HeLa [25] = test: Cell cycle arrest in human HeLa cells pretreated with 5 uM cyclosporin A for 1 hr assessed as subG1 phase accumulation at 100 uM after 24 hrs by FACS; procedure, shortened: as §4

## CCCCCCCCCCCCC/C=C(/C(=O)OC)[C@@H](O)C(C)=O [SECOKOTOMOLIDE A]
HeLa [1]
  Activity: 54.5%
HeLa [2]
  Activity: 55.2%
HeLa [3]
  fold change (FC): 3.4
HeLa [4]
  Activity: 28.7%
HeLa [5]
  Activity: 74.8%
HeLa [6]
  Activity: 65.2%
HeLa [7]
  fold change (FC): 3.4
HeLa [8]
  Activity: 5.43%
HeLa [9]
  fold change (FC): 4.6
HeLa [10]
  Activity: 53.9%
HeLa [11]
  fold change (FC): 9.9
HeLa [12]
  fold change (FC): 5.9
HeLa [13]
  Activity: 0.5%
HeLa [14]
  Activity: 31%
HeLa [15]
  fold change (FC): 2.1
HeLa [16]
  Activity: 18.1%
HeLa [17]
  Activity: 29%
HeLa [18]
  Activity: 75%
HeLa [19]
  Activity: 23%
HeLa [20]
  Activity: 75.1%
HeLa [21]
  fold change (FC): 2.9
HeLa [22]
  Activity: 1.4%
HeLa [23]
  Activity: 28.8%
HeLa [24]
  Activity: 20.3%
HeLa [25]
  Activity: 61.2%
